From ChEMBL document CHEMBL1125520, “Improved brain delivery of AZT using a glycosyl phosphotriester prodrug” (1992) come the findings set out here.

Test [1] relates to Mus musculus. Description: In Vivo detection in Mice brains after oral administration of 58.33 mg/kg detected in the form of AZT phosphodiester 2 after 4 hr. In kind it is functional.
For test [2], the system named is Mus musculus. Briefly: In Vivo detection in Mice plasma after oral administration of 58.33 mg/kg detected in the form of AZT after 4 hr. In kind it is functional, organism-based. The arrangement: dose 58.33 mg/kg.
Test [3] concerns Mus musculus. Description: In Vivo detection in Mice brains after oral administration of 58.33 mg/kg detected in the form of AZT phosphodiester 2 after 24 hr. Type of test: functional.
The test system of test [4] is Mus musculus. Briefly: In Vivo detection in Mice brains after oral administration of 58.33 mg/kg detected in the form of AZT phosphodiester 2 after 0.5 hr. Type of test: functional.
For test [5], the system named is Mus musculus. Briefly: In Vivo detection in Mice brains after oral administration of 58.33 mg/kg detected in the form of AZT after 1 hr. In kind it is functional.
Test [6] concerns Mus musculus. Briefly: In Vivo detection in Mice brains after oral administration of 58.33 mg/kg detected in the form of AZT phosphodiester 3 after 48 hr. Type of test: functional.
In test [7] the test system is Mus musculus. Briefly: In Vivo detection in Mice plasma after oral administration of 58.33 mg/kg detected in the form of AZT phosphodiester 3 after 1 hr. Type of test: functional, organism-based. On the set-up: dose 58.33 mg/kg. The method in brief:
(§1)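 Male Swiss mice (18–20 g, six weeks old) given the test substance or vehicle ([…]) by gavage as a 3 mM solution (1.5 µmol/mouse). Aortic blood was collected into heparinized tubes at 0.5–48 h and centrifuged at 13000g for 10 min. Plasma was stored at -22 °C and analysed by HPLC. Three mice were used per time point, in triplicate. Values were not corrected for recovery.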

The subject of test [8] is Mus musculus. Briefly: In Vivo detection in Mice brains after oral administration of 58.33 mg/kg detected in the form of AZT phosphodiester 2 after 8 hr. Type of test: functional.
For test [9], the system named is Mus musculus. Description: In Vivo detection of total AZT in Mice brains after oral administration of 58.33 mg/kg after 2 hr. Type of test: functional. The method in brief:
(§2)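 Male Swiss mice (18–20 g) dosed orally with a 3 mM solution in […] vehicle; decapitated at 0.5–48 h. Brains were homogenized in acetonitrile-water (3:1), centrifuged at 6000g for 40 min at 4 °C, lyophilized, redissolved in water and filtered (0.45 µm). Reversed-phase C18 column-switching HPLC with diode-array detection; standard spiking; vehicle-fed controls. Three mice per point, triplicates.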

Test [10] has as its system Mus musculus. Description: In Vivo detection in Mice brains after oral administration of 58.33 mg/kg detected in the form of AZT phosphodiester 2 after 1 hr. Type of test: functional.
The subject of test [11] is Mus musculus. Briefly: In Vivo detection in Mice brains after oral administration of 58.33 mg/kg detected in the form of AZT 5`-P after 2 hr. In kind it is functional.
For test [12], the system named is Mus musculus. Briefly: In Vivo detection in Mice brains after oral administration of 58.33 mg/kg detected in the form of AZT 5`-P after 8 hr. Type of test: functional.
Test [13] relates to Mus musculus. Briefly: In Vivo detection in Mice plasma after oral administration of 58.33 mg/kg detected in the form of AZT phosphodiester 2 after 24 hr. In kind it is functional, organism-based. The arrangement: dose 58.33 mg/kg. The method in brief:
as §1

In test [14] the test system is Mus musculus. Briefly: In Vivo detection in Mice brains after oral administration of 58.33 mg/kg detected in the form of AZT phosphodiester 3 after 24 hr. In kind it is functional.
The subject of test [15] is Mus musculus. Briefly: In Vivo detection of total AZT in Mice brains after oral administration of 58.33 mg/kg after 0.5 hr. Type of test: functional. An outline of the steps: as §2
The subject of test [16] is Mus musculus. Description: In Vivo detection in Mice plasma after oral administration of 58.33 mg/kg detected in the form of AZT phosphodiester 2 after 8 hr. In kind it is functional, organism-based. The arrangement: dose 58.33 mg/kg. An outline of the steps:
as §1

The test system of test [17] is Mus musculus. Description: In Vivo detection of total AZT in Mice brains after oral administration of 58.33 mg/kg after 1 hr. In kind it is functional. The method in brief:
as §2

Test [18] deals with Mus musculus. Briefly: In Vivo detection of total AZT in Mice plasma after oral administration of 58.33 mg/kg after 2 hr. In kind it is functional, organism-based. The arrangement: dose 58.33 mg/kg. The method in brief: as §1
Test [19] deals with Mus musculus. Description: In Vivo detection in Mice plasma after oral administration of 58.33 mg/kg detected in the form of AZT phosphodiester 3 after 0.5 hr. Type of test: functional, organism-based. The arrangement: dose 58.33 mg/kg. The method in brief:
as §1

Test [20] concerns Mus musculus. Briefly: In Vivo detection in Mice brains after oral administration of 58.33 mg/kg detected in the form of AZT 5`-P after 24 hr. Type of test: functional.
For test [21], the system named is Mus musculus. Description: In Vivo detection in Mice brains after oral administration of 58.33 mg/kg detected in the form of AZT 5`-P after 0.5 hr. In kind it is functional.
The test system of test [22] is Mus musculus. Description: In Vivo detection in Mice brains after oral administration of 41.63 mg/kg detected in the form of AZT after 8 hr. In kind it is functional.
In test [23] the test system is Mus musculus. Briefly: In Vivo detection of total AZT in Mice brains after oral administration of 41.63 mg/kg after 4 hr. In kind it is functional. An outline of the steps:
as §2

Test [24] deals with Mus musculus. Description: In Vivo detection in Mice plasma after oral administration of 41.63 mg/kg detected in the form of AZT phosphodiester 2 after 4 hr. In kind it is functional, organism-based. On the set-up: dose 41.63 mg/kg.
In test [25] the test system is Mus musculus. Description: In Vivo detection of total AZT in Mice plasma after oral administration of 41.63 mg/kg after 2 hr. The arrangement: dose 41.63 mg/kg. Type of test: functional, organism-based. An outline of the steps:
as §1

Test [26] has as its system Mus musculus. Description: In Vivo detection in Mice plasma after oral administration of 41.63 mg/kg detected in the form of AZT 5`-P after 4 hr. The arrangement: dose 41.63 mg/kg. Type of test: functional, organism-based.
The subject of test [27] is Mus musculus. Description: In Vivo detection in Mice plasma after oral administration of 41.63 mg/kg detected in the form of AZT phosphodiester 2 after 0.5 hr. In kind it is functional, organism-based. The arrangement: dose 41.63 mg/kg.
For test [28], the system named is Mus musculus. Description: In Vivo detection of total AZT in Mice brains after oral administration of 41.63 mg/kg after 0.5 hr. Type of test: functional. An outline of the steps: as §2
In test [29] the test system is Mus musculus. Description: In Vivo detection in Mice brains after oral administration of 41.63 mg/kg detected in the form of AZT after 2 hr. In kind it is functional.
Test [30] deals with Mus musculus. Description: In Vivo detection in Mice plasma after oral administration of 41.63 mg/kg detected in the form of AZT phosphodiester 2 after 2 hr. On the set-up: dose 41.63 mg/kg. Type of test: functional, organism-based.
The test system of test [31] is Mus musculus. Description: In Vivo detection in Mice plasma after oral administration of 41.63 mg/kg detected in the form of AZT 5`-P after 8 hr. Type of test: functional, organism-based. The arrangement: dose 41.63 mg/kg.
The test system of test [32] is Mus musculus. Description: In Vivo detection in Mice brains after oral administration of 41.63 mg/kg detected in the form of AZT phosphodiester 2 after 1 hr. Type of test: functional.
Test [33] concerns Mus musculus. Description: In Vivo detection in Mice plasma after oral administration of 41.63 mg/kg detected in the form of AZT phosphodiester 2 after 24 hr. The arrangement: dose 41.63 mg/kg. In kind it is functional, organism-based.
Test [34] concerns Mus musculus. Briefly: In Vivo detection in Mice brains after oral administration of 41.63 mg/kg detected in the form of AZT 5`-P after 4 hr. Type of test: functional.
For test [35], the system named is Mus musculus. Briefly: In Vivo detection in Mice plasma after oral administration of 41.63 mg/kg detected in the form of AZT 5`-P after 2 hr. In kind it is functional, organism-based. On the set-up: dose 41.63 mg/kg.
Test [36] has as its system Mus musculus. Briefly: In Vivo detection of total AZT in Mice brains after oral administration of 41.63 mg/kg after 24 hr. In kind it is functional. The method in brief:
as §2

Test [37] has as its system Mus musculus. Description: In Vivo detection in Mice brains after oral administration of 20 mg/kg detected in the form of AZT phosphodiester 2 after 48 hr. In kind it is functional.
Test [38] concerns Mus musculus. Description: In Vivo detection in Mice brains after oral administration of 41.63 mg/kg detected in the form of AZT 5`-P after 48 hr. In kind it is functional.
Test [39] has as its system Mus musculus. Briefly: In Vivo detection in Mice plasma after oral administration of 41.63 mg/kg detected in the form of AZT 5`-P after 0.5 hr. Type of test: functional, organism-based. On the set-up: dose 41.63 mg/kg.
In test [40] the test system is Mus musculus. Description: In Vivo detection in Mice brains after oral administration of 41.63 mg/kg detected in the form of AZT after 1 hr. Type of test: functional.

With `CCCCCCCCCCCCCCCCOP(=O)(OCCO[C@H]1O[C@H](CO)[C@@H](O)[C@H](O)[C@@H]1O)OCC1OC(n2cc(C)c(=O)[nH]c2=O)CC1N=[N+]=[N-]` (stereo not given in full), the Brain content turned out to be 7.1 nmol/g in the test on Mus musculus [1]; 5.2 nmol/g in the test with Mus musculus [3]; 0.3 nmol/g in the test on Mus musculus [4]; 1.5 nmol/g in the test on Mus musculus [5]; 0 nmol/g with Mus musculus [6]; 5.3 nM ml-1 with Mus musculus [8]. Moreover, the Brain content turned out to be 140.8 nM ml-1 in the test on Mus musculus [9]; 8.5 nmol/g in the test with Mus musculus [10]; 133 nmol/g in the test with Mus musculus [11]; 106 nmol/g in the test on Mus musculus [12]; 0 nmol/g in the test on Mus musculus [14]; 38.5 nM ml-1 in the test with Mus musculus [15]. Besides, the Brain content was 156.7 nM ml-1 with Mus musculus [17], 81.3 nmol/g with Mus musculus [20] and 36.7 nmol/g in the test with Mus musculus [21]. Also, the Plasma content came to 2.3 nM ml-1 with Mus musculus [2]; 0 nM ml-1 in the test with Mus musculus [7]; 0 nM ml-1 in the test with Mus musculus [13]; 0 nM ml-1 with Mus musculus [16]; 5.4 nM ml-1 with Mus musculus [18]; 0 nM ml-1 in the test with Mus musculus [19].

As for `Cc1cn([C@H]2C[C@H](N=[N+]=[N-])[C@@H](COP(=O)(O)OCCO[C@H]3O[C@H](CO)[C@@H](O)[C@H](O)[C@@H]3O)O2)c(=O)[nH]c1=O`, the Brain content in the test with Mus musculus [22] amounted to 0.9 nmol/g; in the test on Mus musculus [23], 68.1 nM ml-1; in the test with Mus musculus [28] it was 38.6 nM ml-1; with Mus musculus [29], 1.2 nmol/g; in the test on Mus musculus [32], 16.5 nM ml-1; in the test on Mus musculus [34], 59.3 nmol/g. In addition, the Brain content in the test with Mus musculus [36] worked out at 61.8 nM ml-1; in the test with Mus musculus [37], 2.5 nM ml-1; in the test on Mus musculus [38], 48.5 nmol/g; in the test with Mus musculus [40], 1.9 nmol/g. In addition, the Plasma content in the test on Mus musculus [24] was determined as 0 nM ml-1; with Mus musculus [25], 19.7 nM ml-1; in the test with Mus musculus [26] it was 6.7 nM ml-1; in the test on Mus musculus [27], 4.5 nM ml-1; in the test on Mus musculus [30] it was 1.6 nM ml-1; in the test on Mus musculus [31] it was 5.7 nM ml-1. Further, the Plasma content in the test on Mus musculus [33] is 0 nM ml-1; in the test with Mus musculus [35], 15 nM ml-1; in the test on Mus musculus [39], 20.4 nM ml-1.
